7 molecules from ChEMBL document CHEMBL1140733, “Comprehensive study of sansalvamide A derivatives and their structure-activity relationships against drug-resistant colon cancer cell lines” (J Med Chem, 2008) can be followed below.

Peptide text beside a SMILES is read from it.

In test [1] the test system is HCT-116. Put plainly: Cytotoxicity against multidrug-resistant human HCT116 cells by thymidine incorporation assay. The format is functional, cell-based. A digest of the protocol:
(§1)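 Cells (3000/well) were plated in IMDM (HCT-116), RPMI 1640 (HCT-15) or MEM (WS-1), each with L-glutamine, 10% FBS and 0.1% penicillin-streptomycin. Compounds in DMSO (1% in all wells) were added after about 6 h and left for 72 h, with 3H-thymidine pulsed for the last 16 h. Uptake was scintillation-counted against DMSO controls. IC50 came from four-concentration curves, three experiments in quadruplicate.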

The test system of test [2] is HCT-15. Put plainly: Cytotoxicity against multidrug-resistant human HCT15 cells by thymidine incorporation assay. The format is functional, cell-based. In outline:
as §1

The subject of test [3] is HCT-116. Put plainly: Cytotoxicity against multidrug-resistant human HCT116 cells at 1 uM by thymidine incorporation assay. The class given is functional. A digest of the protocol: (§2)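 HCT-116 cells were grown in IMDM and HCT-15 in RPMI 1640, each with L-glutamine, 10% FBS and penicillin-streptomycin, at 3000 cells/well. Compound was applied at 1 µM in 1% DMSO for 72 h total, with 3H-thymidine added for the final 16 h. Percent growth inhibition versus DMSO controls was scintillation-counted, averaging three wells in each of three assays.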

Test [4] relates to HCT-15. Put plainly: Cytotoxicity against multidrug-resistant human HCT15 cells at 1 uM by thymidine incorporation assay. The format is functional. A digest of the protocol: as §2
A short description of test [5]: Cytotoxicity against human WS1 cells by thymidine incorporation assay. The class given is cell-based. In outline:
as §1

Test [6] has as its system HCT-116. Put plainly: Selectivity for multidrug-resistant human HCT116 cells over human WS1 cells. The format is functional.
The test system of test [7] is HCT-15. Put plainly: Selectivity for multidrug-resistant human HCT15 cells over human WS1 cells. The class given is functional.

Consider `CC(C)C[C@@H]1NC(=O)[C@H](C(C)C)NC(=O)[C@H](CC(C)C)NC(=O)[C@H](CC(C)C)N(C)C(=O)[C@H](Cc2ccccc2)NC1=O` (HELM PEPTIDE1{F.[meL].L.V.L}$PEPTIDE1,PEPTIDE1,1:R1-5:R2$$$V2.0), for which the figures for the 50% inhibitory concentration (IC50) (in the test with HCT-116 [1]; in the test with HCT-15 [2]; in test [5]) were 800 nM, 4500 nM and 200000 nM, respectively. For the same molecule, the results for the inhibition at 1 µM in the test with HCT-116 [3] and with HCT-15 [4] were 59% and 35%, respectively.

As for `CC(C)C[C@@H]1NC(=O)[C@H](C(C)C)NC(=O)[C@H](CC(C)C)NC(=O)[C@@H](CC(C)C)N(C)C(=O)[C@H](Cc2ccccc2)NC1=O` (HELM PEPTIDE1{[CC(C)C[C@H](C(=O)[*:2])N(C)[*:1]].L.V.L.F}$PEPTIDE1,PEPTIDE1,1:R1-5:R2$$$V2.0), the IC50 with HCT-116 [1] was 2000 nM; in the test with HCT-15 [2], 1200 nM; in test [5], 200000 nM. The inhibition at 1 µM turned out to be 42% in the test on HCT-116 [3] and 48% with HCT-15 [4].

For `CC(C)C[C@@H]1NC(=O)[C@H](Cc2ccccc2)NC(=O)[C@@H](Cc2ccccc2)N(C)C(=O)[C@H](C(C)C)NC(=O)[C@H](CC(C)C)NC1=O`, the IC50 worked out at 800 nM with HCT-116 [1], 700 nM with HCT-15 [2] and 200000 nM in test [5]. In addition, the inhibition at 1 µM in the test with HCT-116 [3] worked out at 59%; in the test with HCT-15 [4], 57%. Besides, the “Ratio IC50” value in the test with HCT-116 [6] and in the test on HCT-15 [7] was more than 250 each time.

Take `CC(C)C[C@@H]1NC(=O)[C@H](CC(C)C)NC(=O)[C@@H](Cc2ccc(O)cc2)NC(=O)[C@H](CC(C)C)NC(=O)[C@H](C(C)C)NC1=O` (HELM PEPTIDE1{L.L.V.L.[dY]}$PEPTIDE1,PEPTIDE1,1:R1-5:R2$$$V2.0): the IC50 with HCT-116 [1] amounted to 1500 nM; with HCT-15 [2], 1000 nM; in test [5], 200000 nM. Moreover, the inhibition at 1 µM came out at 45% with HCT-116 [3] and 47% with HCT-15 [4].

For `CC(C)C[C@@H]1NC(=O)[C@H](Cc2ccccc2)NC(=O)[C@H](CC(C)C)NC(=O)[C@H](C(C)C)NC(=O)[C@H](CC(C)C)NC1=O` (HELM PEPTIDE1{F.L.L.V.L}$PEPTIDE1,PEPTIDE1,1:R1-5:R2$$$V2.0), the results for the IC50 (with HCT-116 [1]; in the test on HCT-15 [2]; in test [5]) were 25000 nM, 46000 nM and 200000 nM, respectively. Moreover, the inhibition at 1 µM was determined as 28% in the test with HCT-116 [3] and 10% in the test on HCT-15 [4].

Consider `CC(C)C[C@@H]1NC(=O)[C@H](Cc2ccccc2)NC(=O)[C@H](CC(C)C)NC(=O)[C@@H](C(C)C)N(C)C(=O)[C@H](CC2CCCCC2)NC1=O` (HELM PEPTIDE1{[Cha].[CC(C)[C@H](C(=O)[*:2])N(C)[*:1]].L.F.L}$PEPTIDE1,PEPTIDE1,1:R1-5:R2$$$V2.0), for which the IC50 is 2100 nM in the test with HCT-116 [1], 800 nM in the test with HCT-15 [2] and 4000 nM in test [5]. Further, the inhibition at 1 µM with HCT-116 [3] came out at 48%; with HCT-15 [4], 60%.

As to `CC(C)C[C@@H]1NC(=O)[C@H](C(C)C)NC(=O)[C@H](CC(C)C)N(C)C(=O)[C@@H](CC(C)C)NC(=O)[C@@H](Cc2ccccc2)NC1=O` (HELM PEPTIDE1{[dL].[meL].V.L.[dF]}$PEPTIDE1,PEPTIDE1,1:R1-5:R2$$$V2.0), the 50% inhibitory concentration (IC50) is 700 nM in the test with HCT-116 [1], 2200 nM in the test with HCT-15 [2] and 136000 nM in test [5]. Also, the inhibition at 1 µM with HCT-116 [3] stood at 64%; with HCT-15 [4], 42%.
